In the library only some 1.9% were active in any assay of this set; here they are far more common.
RanGTP-Impb inh: inhibitors of RanGTP-importin-beta interaction, primary screen, biochemical, FRET, CFP-Ran, YFP-importin-beta, homogeneous. cell-free CFP-Ran/YFP-importin-beta FRET ratio. inhibition, % (concentration not given with the values). 1.1% of 300,000 active. AID 2216;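 active = more than half of the replicate wells show a fall in the fluorescence ratio signal beyond about 16%, limit read from the data, passing the limit was not always enough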;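 also: 0% = DMSO wells and 100% = Ran loaded with GDP instead of GTP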
Runt-CBFb FRET: blocks binding of human RUNX1 Runt domain to CBFb; Q01196+Q13951; Cerulean-Runt/Venus-CBFb FRET ratio 530/480, 1 h; inhibition, % at 20 µM; 0.46% of 220,000 active; AID 1496;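 active = inhibition over about 50% at 20 µM in the single-dose screen, limit read from the data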;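 also: 0% = DMSO wells and 100% = excess unlabeled CBFb competitor control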
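Doses: 20 µM compound in 1% DMSO | Material: Cerulean-labeled Runt domain protein | Amount: Each fluorescent fusion protein 100 nM | Schedule: Two 1 h room-temperature incubations shielded from light | Measured by: FRET fluorescence | Evaluation: Loss of energy transfer signal | Controls: Unlabeled CBFb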
Runt-SMMHC FRET: blocks binding of human RUNX1 Runt domain to CBFb-SMMHC; AID 1434; Q01196+Q13951; 0.74% of 220,000 active; Cerulean-Runt/Venus-CBFb-SMMHC FRET ratio 530/480, 1 h; inhibition, % at 20 µM;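 active = mean inhibition across duplicate retests at 20 µM reaching about 50%, limit read from the data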;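 also: 0% = DMSO wells and 100% = wells with excess untagged CBFb-SMMHC; inhibitors lower the FRET ratio by blocking Runt binding to CBFb-SMMHC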
Tb hexokinase: T. brucei hexokinase 1 inhibition; recombinant TbHK1, G6PDH-coupled NADH A340; inhibition, % at 10 µM; 0.11% of 220,000 active; AID 1430;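 active = inhibition of 50% or more in the single-dose primary screen; inactive = inhibition below 50%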
Hck Nef HTS: blocks Nef-activated human Hck kinase; P08631; Recombinant Hck-YEEI plus Nef, Z-Lyte FRET kinase assay; inhibition, % at 20 µM; 0.68% of 220,000 active; AID 463187;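 active = Hck-Nef kinase inhibition above about 50%, limit read from the data; inactive = inhibition below that limit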;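 also: 0% = DMSO with Hck plus Nef and 100% = Hck alone without Nef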
Hck-Nef confirm: confirmation of Hck-Nef kinase inhibitors | shares compounds with Hck Nef HTS | Recombinant Hck-YEEI:Nef, Z-Lyte FRET kinase assay | calls only at 10 µM | 28% of 1,300 active | AID 463188;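 active = average inhibition of at least 50%, with Z-scores no higher than 3 in both the phospho-tyrosine peptide and fluorescence counterscreens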
* hit, by the source's call; / = no result given; + = active, no number.

SMILES	RanGTP-Impb inh	Runt-CBFb FRET	Runt-SMMHC FRET	Tb hexokinase	Hck Nef HTS	Hck-Nef confirm
CC1CCN(S(=O)(=O)c2ccc(NN=C(C#N)C#N)cc2)CC1	/	-1.6	-5.3	-9.2	0.5	/
CCCC[N+]12CCC(CC1)C(Cc1ccccc1)C2 (stereo not drawn)	4.1	1.7	0.3	-8.3	9.4	/
N#CC(C#N)=NNc1ccc(S(N)(=O)=O)cc1	-5.2	-3.7	1.9	-20.3	52.5*	+
Cc1ccc2c(c1)=NC(=O)/C(=C/c1c(O)[nH]c(=O)[nH]c1=O)C=2	-3.3	25.9	-2.4	-27.7	64.6*	+
O=C1NC(=O)C(CCc2ccncc2)(c2ccccc2)C(=O)N1	11.6	0.9	1.9	-0.9	8.2	/
CNC(=O)OCc1n(C)cc[n+]1C	2.5	-3.8	10.2	2.5	3.5	/
